# Screening results as filed in PubChem.
# Compounds with a hit are over-represented: about 1.8% of the library has one in this group of screens.
# Rev-erbA mod = Rev-erb alpha (human) modulation; P20393; Rev-erbα–FITC-DNA binding, fluorescence polarization, 90 min; activity, % at 10 µM; hit rate 0.79% among 370,000;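 active = activity above about 14%, limit read from the data; passing the limit was not always enough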;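 also: 0% = DMSO wells with 35 nM protein and 100% = DMSO wells with 750 nM protein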
# Target sequence (P20393 whole entry, looked up): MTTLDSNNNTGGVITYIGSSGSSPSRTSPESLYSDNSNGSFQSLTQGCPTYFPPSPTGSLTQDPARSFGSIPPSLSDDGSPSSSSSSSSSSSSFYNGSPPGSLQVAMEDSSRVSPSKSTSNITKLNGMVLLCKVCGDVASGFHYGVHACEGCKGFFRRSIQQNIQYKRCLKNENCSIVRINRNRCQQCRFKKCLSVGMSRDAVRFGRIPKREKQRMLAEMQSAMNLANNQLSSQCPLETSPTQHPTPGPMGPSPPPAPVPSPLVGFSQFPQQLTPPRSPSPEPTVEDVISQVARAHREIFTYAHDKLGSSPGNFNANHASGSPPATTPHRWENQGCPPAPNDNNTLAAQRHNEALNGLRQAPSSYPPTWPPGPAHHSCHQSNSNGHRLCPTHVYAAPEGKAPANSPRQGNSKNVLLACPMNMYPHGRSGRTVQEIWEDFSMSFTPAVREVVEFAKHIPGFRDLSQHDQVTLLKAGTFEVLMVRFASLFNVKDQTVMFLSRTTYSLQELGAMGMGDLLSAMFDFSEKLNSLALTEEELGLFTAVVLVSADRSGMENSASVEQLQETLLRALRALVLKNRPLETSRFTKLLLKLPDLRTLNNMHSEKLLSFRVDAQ
# PG9 Ab binder = PG9 antibody binding by small molecule; hit rate 0.43% among 360,000; TR-FRET gp120-PG9 antibody binding; inhibition, % at 6.7 µM; in the data active = inhibition above about 8.5%
# TbMetRS inhib = blocks T. brucei methionyl-tRNA synthetase activity; purified T. brucei MetRS, ATP depletion, Kinase-Glo luminescence; inhibition, % at 11.9 µM; hit rate 0.4% among 360,000; AID 624268;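 active = inhibition above a per-plate cutoff of the control wells' mean inhibition plus 3 SD, cut at about 5.5% in these data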;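 also: 0% = DMSO wells median and 100% = median of wells with control inhibitor compound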
#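 assay system = parasite MetRS enzyme | timing = 15 min preincubation, 2 h reaction, all 25 °C | evaluation = percent inhibition relative to median high and low control wells | medium = HEPES buffer containing pyrophosphatase, BSA, spermine, DTT | compound = single dose, 11.9 µM final nominal, 0.9% final DMSO | detection = Kinase-Glo luminescence, ATP depletion format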
# Rin1-Abl PPI inh = inhibitors of human Rin1-Abl protein interaction. P00519+Q13671. TR-FRET Rin1/Abl binding, biochemical. inhibition, % at 7.35 µM. hit rate 0.4% among 360,000; in the data active = inhibition above about 5%, passing the limit was not always enough
# NR1D1 mod conf = confirmation of modulators of human Rev-erb alpha DNA binding; shares compounds with Rev-erbA mod; Rev-erb alpha FITC-DNA binding, fluorescence polarization, 90 min; activation, % at 25 µM; hit rate 61% among 3,000; AID 1259319;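 active = activation at or above a set limit, or at least 3 SD above the negative control mean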;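 also: 0% = 35 nM protein with DMSO and 100% = 750 nM protein high control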
# RORg DNA counter = counter-screen for Rev-erb alpha modulators: RORgamma DNA binding; shares compounds with Rev-erbA mod; purified RORgamma protein-FITC-DNA binding, fluorescence polarization; IC50, µM; hit rate 8% among 910; AID 1259320;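 active = Compounds whose fitted half-maximal concentration for disrupting protein-DNA binding is below 10 micromolar; the record names Rev-erb in its text, so the target is in doubt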
# An asterisk follows results filed as active; i = inactive; · = not tested or not shown.
SMILES,Rev-erbA mod,PG9 Ab binder,TbMetRS inhib,Rin1-Abl PPI inh,NR1D1 mod conf,others
N#Cc1nc(-c2ccccc2Cl)oc1N1CCN(C(=O)c2ccco2)CC1,25*,2,-1,-5,3,
CC(=O)Nc1ccc(NC(=O)C2(C)Cc3c(-c4cccc(C(N)=O)c4)ccnc3O2)cc1 (configuration not stated),-2,-1,0,1,·,
Cc1cc(N2CCN(c3ncccn3)CC2)nc2c(C)cccc12,35*,-2,0,-2,6,
Cc1cccc(C)c1NC(=O)COC(=O)c1cc(-c2cccnc2)nc2ccccc12,19*,2,0,-6,21*,
COC(=O)c1ccc2nc(C3CCCCC3)c(Cc3ccccc3C(F)(F)F)n2c1,18*,-3,0,3,12*,
Cc1c(Cc2ccccc2)c(=O)oc2cc(OCC(=O)N3CCC(C(=O)O)CC3)ccc12,7,-1,0,1,·,
Cn1cc(C2N3CC4(C)CN2CC(C)(C3)C4=O)c2ccccc21 (configuration not stated),17*,-1,-1,-2,18*,
COc1ccc(C(=O)c2c[nH]c(C(=O)NCc3cccs3)c2)cc1,43*,0,0,0,63*,RORg DNA counter=>40
COc1cc(NC(=O)c2cc(-c3cccnc3)nc3ccc(Br)cc23)cc(OC)c1,31*,3,-1,-3,20*,
Cc1cccc(C)c1NC(=O)C(CCc1ccccc1)N1CCN(CCN(C)C)CC1 (configuration not stated),-1,-1,·,·,·,
S=c1[nH]nc(-c2cc(-c3ccccc3)n[nH]2)n1N=Cc1cccc(Oc2ccccc2)c1,1,·,·,·,·,
Cn1cncc1C#Cc1ccc2cc(C3(O)CCCCC3)oc(=O)c2c1,70*,1,0,7,43*,RORg DNA counter=>40
N#C/C(=C\c1ccc(Sc2nc3ccccc3[nH]2)o1)c1ccccc1,1,-3,0,-1,·,
Cc1nc(NC(=O)c2ccc(-c3cc4ccccc4oc3=O)cc2)ccc1Br,36*,1,-1,0,-8,
COC(=O)c1c(-c2cccc3ccccc23)csc1NC(=O)Cc1ccc(OC)c(OC)c1,20*,-1,-1,-1,30*,
CC(=O)[C@@H]1[C@@H]2C(=O)N(Cc3ccccc3)C(=O)[C@@H]2C2c3ccccc3C=CN21 (some centres not stated),26*,0,1,1,28*,
Cc1ccc(-n2nc3c(=O)n(CC(=O)NCCc4cccs4)nc(C)c3c2C)cc1,1,-2,0,2,·,
COc1ccc(OC)c2c1sc(=NC(=O)c1ccco1)n2C,16,1,0,-3,·,
CCc1cc(-c2n[nH]c(C)c2-c2nc3ccccc3s2)c(O)cc1OCC(=O)NN,13*,1,0,3,4,
CCC(C)(C)c1ccc(OCCCC[n+]2ccc(C)cc2)c(C(C)(C)CC)c1,34*,0,·,·,36*,RORg DNA counter=>40
CCCn1c(-c2cccs2)nc2c1c(=O)[nH]c(=O)n2Cc1ccccc1,23*,1,0,4,2,
FC(F)(F)c1cc(-c2cccs2)nc2cc(-c3ccccc3)nn12,33*,6,0,-1,14,
O=C(c1ccc(Cl)cc1)C1CCN(C(=O)c2ccccc2F)CC1,-1,0,0,1,·,
CCCNc1nc2ccccc2c(=O)[nH]1,-1,-4,2,0,·,
COc1ccc2c(COC(=O)c3ccc(C)c(S(=O)(=O)N4CCOCC4)c3)cc(=O)oc2c1,21*,-1,0,1,26*,
SMILES,Rev-erbA mod,PG9 Ab binder,TbMetRS inhib,Rin1-Abl PPI inh,NR1D1 mod conf,others
O=C1[C@H](CCC(O)c2ccc(F)cc2)[C@@H](c2ccc(O)cc2)N1c1ccc(F)cc1 (some centres not stated),0,·,·,·,·,
NS(=O)(=O)c1ccc(CCNc2ccccc2[N+](=O)[O-])cc1,21*,-1,0,-7,13,
Cn1nc(CC(=O)Nc2ccc3c(c2)CCC3)c2ccccc2c1=O,20*,-1,-3,2,17*,
COc1cccc(-c2nc(CS(=O)(=O)CC(=O)NCc3ccc(Cl)cc3)c(C)o2)c1,29*,3,-1,1,32*,RORg DNA counter=>40
COC1CC2CCC(C)C(O)(O2)C(=O)C(=O)N2CCCCC2C(=O)OC(C(C)CC2CCC(O)C(OC)C2)CC(=O)C(C)/C=C(\C)C(O)C(OC)C(=O)C(C)CC(C)/C=C/C=C/C=C/1C (configuration not stated),-3,·,·,·,·,
CN(Cc1ccccc1Cl)C(=O)CNC(=O)C12CC3CC(CC(C3)C1)C2,-3,-1,0,-3,·,
O=C(CN1CCN(c2nc(-c3ccccc3)cs2)CC1)Nc1ccc(Cl)c(Cl)c1,-5,·,·,·,·,
CCOC(=O)c1sc2ccc(S(=O)(=O)N3CC(C)CC(C)C3)cc2c1N (configuration not stated),28*,-1,0,-3,18*,
C=CCN1C(C(=O)OC)CN(Cc2cn(Cc3ccc(OC)cc3)nn2)CCS1(=O)=O (configuration not stated),3,·,·,·,·,
COC(=O)c1cc2c(c3c4ccccc4n(S(=O)(=O)c4cccc(C)c4)c13)C(=O)N(Cc1ccccc1OC)C2,9,0,·,·,·,
N#Cc1c(-c2ccccc2)cc(C2CC2)nc1SCC(=O)O,-7,0,0,2,·,
O=C(NC1CCCCN(Cc2cccc(F)c2)C1=O)c1ccc2ccccc2c1 (configuration not stated),4,·,·,·,·,
CCCCCCCC(=O)CC[C@@H]1[C@@H](C/C=C\CCCC(=O)OC(C)C)[C@@H](O)C[C@H]1O,-5,·,·,·,·,
Cc1ccccc1NC(=O)Cc1nc(COC(=O)c2cc(Cl)ccc2O)cs1,19*,3,0,-4,8,
CC(C)(C=O)Cc1cc(C(C)(C)C)c(O)c(C(C)(C)C)c1,21*,-1,-1,0,19*,
Cc1ccc(C)c(-n2c(-c3ccc(Br)cc3)csc2=NC(=O)c2ccccc2F)c1,38*,4,-1,-8,49*,RORg DNA counter=>40
Nc1nc2ncccc2cc1C(=O)NC1CCCCC1,7,0,-1,·,·,
Cc1ccc(C(=O)CSc2ncnc3sc4c(c23)CCC(C)C4)cc1 (configuration not stated),68*,-1,0,-2,24*,
COc1ccc(C(=O)Nc2ccccc2-c2nnn(CC(N)=O)n2)cc1,96*,-1,-1,-4,81*,RORg DNA counter=>40
O=C(CSc1nnc2scc(-c3ccccc3)n12)Nc1nsc(-c2ccc(Cl)cc2)n1,31*,0,0,0,17,
COc1ccc(C(=O)COC(=O)CCCN=C2NS(=O)(=O)c3ccccc32)c(OC)c1,1,-1,0,5,·,
CCc1cc2ccc(C)cc2nc1SCC(=O)Nc1cc(C)on1,17*,5,0,3,9,
CC(=O)N1CCCc2cc(S(=O)(=O)N3CCCC(C(=O)N4CCN(c5cc(C)ccc5C)CC4)C3)ccc21 (configuration not stated),17*,-1,0,3,18*,
CCn1ccc(C(=O)N2CCOCC2)n1,-1,-2,-1,2,·,
